Series [1] concerns the target T1, Adrenergic receptor alpha-2 (Homo sapiens, UniProt P08913+P18825+P18089).
T1 sequence (P08913 whole entry): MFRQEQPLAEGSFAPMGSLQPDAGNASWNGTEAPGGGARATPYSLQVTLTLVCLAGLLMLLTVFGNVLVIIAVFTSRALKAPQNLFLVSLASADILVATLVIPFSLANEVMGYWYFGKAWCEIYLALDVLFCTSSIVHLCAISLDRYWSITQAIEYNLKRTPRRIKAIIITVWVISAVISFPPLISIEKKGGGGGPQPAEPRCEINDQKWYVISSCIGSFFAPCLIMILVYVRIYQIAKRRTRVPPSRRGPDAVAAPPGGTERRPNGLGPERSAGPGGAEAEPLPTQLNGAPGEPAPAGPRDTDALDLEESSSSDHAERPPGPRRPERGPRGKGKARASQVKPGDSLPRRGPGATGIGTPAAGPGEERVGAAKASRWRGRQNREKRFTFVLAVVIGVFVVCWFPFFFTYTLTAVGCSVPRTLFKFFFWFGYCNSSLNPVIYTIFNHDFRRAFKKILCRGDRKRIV
T1 sequence (P18825 whole entry): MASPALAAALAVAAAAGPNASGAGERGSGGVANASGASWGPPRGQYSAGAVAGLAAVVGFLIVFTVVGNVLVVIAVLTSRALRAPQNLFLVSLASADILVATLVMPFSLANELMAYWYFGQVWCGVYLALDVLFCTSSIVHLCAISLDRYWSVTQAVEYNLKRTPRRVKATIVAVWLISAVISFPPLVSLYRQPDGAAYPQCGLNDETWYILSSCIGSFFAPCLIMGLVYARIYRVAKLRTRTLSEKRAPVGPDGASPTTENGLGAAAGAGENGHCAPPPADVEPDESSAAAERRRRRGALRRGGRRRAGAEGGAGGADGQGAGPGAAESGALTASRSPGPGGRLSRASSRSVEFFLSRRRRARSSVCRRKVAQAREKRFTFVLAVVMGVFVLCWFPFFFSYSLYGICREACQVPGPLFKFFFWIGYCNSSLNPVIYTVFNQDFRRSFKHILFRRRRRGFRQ
T1 sequence (P18089 whole entry): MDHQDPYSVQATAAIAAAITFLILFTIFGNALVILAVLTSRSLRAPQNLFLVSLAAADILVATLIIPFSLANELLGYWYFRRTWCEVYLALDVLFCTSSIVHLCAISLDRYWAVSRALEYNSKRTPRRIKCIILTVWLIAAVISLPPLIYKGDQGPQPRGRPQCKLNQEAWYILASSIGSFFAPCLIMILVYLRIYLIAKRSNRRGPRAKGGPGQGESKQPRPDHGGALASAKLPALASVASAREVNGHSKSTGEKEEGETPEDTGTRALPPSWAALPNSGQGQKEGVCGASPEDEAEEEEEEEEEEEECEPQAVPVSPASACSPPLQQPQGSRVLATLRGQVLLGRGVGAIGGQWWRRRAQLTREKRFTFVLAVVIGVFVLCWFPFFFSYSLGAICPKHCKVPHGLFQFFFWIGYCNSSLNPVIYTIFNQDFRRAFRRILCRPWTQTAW
The experiment in a line: Displacement of [3H]-RX821002 from adrenergic alpha 2 receptor in post-mortem human brain frontal cortex membrane measured after 30 mins by liquid scintillation counting spectrometry. The format is cell membranes. In general terms: In a radioligand displacement assay an active substance lowers the binding of a labelled ligand.

For series [2], the species on record is Homo sapiens. The experiment in a line: Selectivity index, ratio of pKi for displacement of [3H]2-BFI from imidazoline I2 receptor in post-mortem human brain frontal cortex membrane to pKi for displacement of [3H]-RX821002 from adrenergic alpha 2 receptor in post-mortem human brain frontal cortex membrane. Type of series: cell membranes.
Series [3] can be described thus: Permeability of compound by PAMPA-BBB assay. Type of series: ADME.
A further series has as its system LN-229. Briefly: Cytotoxicity against human LN-229 cells at 100 uM by real time IncuCyte proliferation assay. The format is cell-based. As to conditions: ln-229, 100 µM. In a few lines:
(§1)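 Adherent lines (LN-229, Capan-1, HCT-116, NCI-H460) seeded at 500–1500 cells/well and treated after overnight attachment. Suspension lines (HL-60, K-562, Z-138, DND-41) seeded at 2500–5500 cells/well directly with compound. Highest concentration 100 μM; proliferation tracked by real-time IncuCyte imaging over 72 h at 37 °C.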

The next series relates to CAPAN-1. Briefly: Cytotoxicity against human CAPAN-1 cells at 100 uM by real time IncuCyte proliferation assay. To be noted: capan-1, 100 µM. Type of series: cell-based. In a few lines:
as §1

The test system of the next series is HCT-116. The experiment in a line: Cytotoxicity against human HCT-116 cells at 100 uM by real time IncuCyte proliferation assay. As to conditions: hct-116, 100 µM. The format is cell-based. In a few lines:
as §1

The test system of another series is NCI-H460. The experiment in a line: Cytotoxicity against human NCI-H460 cells at 100 uM by real time IncuCyte proliferation assay. The format is cell-based. As to conditions: nci-h460, 100 µM. In a few lines: as §1
Series [4] is described as follows: Cytotoxicity against human DND41 cells at 100 uM by real time IncuCyte proliferation assay. The format is cell-based. As to conditions: dnd41, 100 µM. In a few lines: as §1
The next series concerns HL-60. Briefly: Cytotoxicity against human HL-60 cells at 100 uM by real time IncuCyte proliferation assay. The format is cell-based. To be noted: hl-60, 100 µM. In a few lines: as §1
A further series concerns K562. The experiment in a line: Cytotoxicity against human K562 cells at 100 uM by real time IncuCyte proliferation assay. Type of series: cell-based. To be noted: k562, 100 µM. In a few lines: as §1
For a further series, the system named is Z-138. The experiment in a line: Cytotoxicity against human Z138 cells at 100 uM by real time IncuCyte proliferation assay. The format is cell-based. As to conditions: z-138, 100 µM. In a few lines: as §1
Series [5] can be described thus: Displacement of [3H]2-BFI from imidazoline I2 receptor in post-mortem human brain frontal cortex membrane one site model measured after 45 mins by liquid scintillation counting spectrometry.
Series [6] is described as follows: Displacement of [3H]2-BFI from imidazoline I2 receptor low affinity site in post-mortem human brain frontal cortex membrane two site model measured after 45 mins by liquid scintillation counting spectrometry.
Series [7] in a line: Displacement of [3H]2-BFI from imidazoline I2 receptor high affinity site in post-mortem human brain frontal cortex membrane two site model measured after 45 mins by liquid scintillation counting spectrometry.
Series [8] is filed under the species Homo sapiens. The experiment in a line: Displacement of [3H]2-BFI from imidazoline I2 receptor in post-mortem human brain frontal cortex membrane assessed as occupancy at high affinity site measured after 45 mins by liquid scintillation counting spectrometry.

On to `c1ccc2oc(C3=NCCN3)cc2c1`, for which the negative-log Ki (pKi) (commonly the negative decadic logarithm of the Ki, by convention in mol/L) in series [1] was 4.58; in series [5], 8.31; in series [6], 7.15; in series [7], 9.08. In the series listed under Homo sapiens [2], the Selectivity Index stood at 5370. In [3], the Papp (in general, the rate of passage across a membrane or cell layer, normalised by area and donor concentration) turned out to be 6.1 ×10⁻⁶ cm/s. Also, the Activity result (in the series on LN-229; in the series with CAPAN-1; with HCT-116; in the series with NCI-H460; in series [4]; in the series on HL-60) was “Non-Toxic” each time. Also, the Activity entry in the series with K562 is “Non-Toxic”; with Z-138, “Non-Toxic”; in the series listed under Homo sapiens [8], 58%.
For `CCn1ccnc1-c1cc2cc(OC)ccc2o1.Cl`, the negative-log Ki (pKi) is listed as 4.21 in series [1], 4.96 in series [5], 4.16 in series [6] and 6.95 in [7]. The Selectivity Index in the series listed under Homo sapiens [2] is 6. This molecule showed a Papp in [3] of 12.4 ×10⁻⁶ cm/s. Further, the Activity result (in the series on LN-229; in the series with CAPAN-1; in the series with HCT-116; in the series with NCI-H460; in series [4]; with HL-60) was “Non-Toxic” each time. Moreover, the results for the Activity result in the series with K562, in the series with Z-138 and in the series listed under Homo sapiens [8] were “Non-Toxic”, “Non-Toxic” and 35%, respectively.
For the molecule `Brc1ccc2oc(-c3ncc[nH]3)cc2c1.Cl`, the pKi in [1] came to 4.92; in series [5] it was 6.28; in [6], 5.85; in [7], 8.63. Also, the Selectivity Index in the series filed under Homo sapiens [2] is 23. The molecule also had a Papp in [3] of 20.3 ×10⁻⁶ cm/s. Moreover, the Activity entry (with LN-229; in the series with CAPAN-1; in the series on HCT-116; in the series on NCI-H460; in series [4]; in the series with HL-60) was “Non-Toxic” each time. Besides, the Activity entry was “Non-Toxic” with K562, “Non-Toxic” in the series on Z-138 and 20% in the series listed under Homo sapiens [8].
As for `CCn1ccnc1-c1cc2ccc(OC)cc2o1.Cl`, the pKi is recorded as 3.17 in [1], 5.26 in [5], 5.11 in series [6] and 9.13 in series [7]. In the series listed under Homo sapiens [2], the Selectivity Index was determined as 123. Moreover, the apparent permeability coefficient (Papp) in series [3] came out at 14.8 ×10⁻⁶ cm/s. The Activity entry (in the series on LN-229; in the series on CAPAN-1; in the series with HCT-116; in the series with NCI-H460; in series [4]; in the series on HL-60) was “Non-Toxic” throughout. The Activity entry with K562 was “Non-Toxic”; in the series on Z-138, “Non-Toxic”; in the series filed under Homo sapiens [8], 12%.
For `Cl.Oc1ccc2cc(-c3ncc[nH]3)oc2c1`, the pKi amounted to 3.76 in series [1] and 5.48 in [5]. Moreover, the Selectivity Index in the series filed under Homo sapiens [2] was found to be 52. Further, in series [3], the Papp worked out at 0.1 ×10⁻⁶ cm/s. Moreover, the Activity result (in the series on LN-229; in the series on CAPAN-1; with HCT-116; with NCI-H460; in series [4]; in the series with HL-60) was “Non-Toxic” in each case. The Activity entry in the series on K562 and in the series on Z-138 was “Non-Toxic” in each case.
In series [3], `c1ccc2c(c1)OCC(C1=NCCN1)O2` (configuration not stated) [IDAZOXAN] gave a Papp of 3.3 ×10⁻⁶ cm/s. The Activity entry (in the series with LN-229; with CAPAN-1; with HCT-116; with NCI-H460; in series [4]; in the series on HL-60) was “Non-Toxic” each time. The figures for the Activity result in the series on K562, with Z-138 and in the series filed under Homo sapiens [8] were “Non-Toxic”, “Non-Toxic” and 40%, respectively. Further, the results for the pKi in [5], in series [6] and in [7] were 7.41, 5.76 and 7.87, respectively.
With `CCn1ccnc1-c1cc2ccccc2o1.Cl`, the pKi in series [1] was determined as 3.77; in series [5], 5.05; in [6], 4.72; in [7], 7.09. Besides, the Selectivity Index in the series listed under Homo sapiens [2] turned out to be 19. The same molecule returned a Papp in series [3] of 19.2 ×10⁻⁶ cm/s. Also, the Activity entry (in the series with LN-229; with CAPAN-1; with HCT-116; in the series on NCI-H460; in series [4]; in the series on HL-60) was “Non-Toxic” each time. Moreover, the Activity entry with K562 is “Non-Toxic”; in the series on Z-138 it was “Non-Toxic”; in the series filed under Homo sapiens [8], 22%.
Regarding `Cl.Oc1ccc2oc(-c3ncc[nH]3)cc2c1`, the negative-log Ki (pKi) in series [1] was found to be 3.84; in series [5] it was 4.87; in series [6], 4.6; in series [7], 9.57. The Selectivity Index in the series filed under Homo sapiens [2] turned out to be 11. The Papp in series [3] is 0.32 ×10⁻⁶ cm/s. For the same molecule, the Activity entry (in the series with LN-229; with CAPAN-1; with HCT-116; in the series on NCI-H460; in [4]; with HL-60) was “Non-Toxic” in each case. For the same molecule, the figures for the Activity result in the series with K562, in the series with Z-138 and in the series filed under Homo sapiens [8] were “Non-Toxic”, “Non-Toxic” and 29%, respectively.
`COc1ccc2oc(-c3ncc[nH]3)cc2c1.Cl`: the pKi in series [1] is listed as 3.94; in [5] it was 6.41. The Selectivity Index in the series listed under Homo sapiens [2] amounted to 295. The molecule further displayed an apparent permeability coefficient (Papp) in series [3] of 8.3 ×10⁻⁶ cm/s. Moreover, the Activity result (in the series with LN-229; in the series with CAPAN-1; in the series on HCT-116; in the series on NCI-H460; in [4]; in the series on HL-60) was “Non-Toxic” in each case. Besides, the Activity result in the series with K562 and in the series on Z-138 was “Non-Toxic” in each case.
